The source of these data is ChEMBL document CHEMBL5131404, “Lipophilic quinolone derivatives: Synthesis and in vitro antibacterial evaluation” (2022).

Converted amounts (≈) assume the structure as drawn. Where only a bound is given, the exact number is not on record here.

Broadly, the MIC is the smallest concentration in the dilution series that meets the test's criterion for growth inhibition. Low values mean a more susceptible organism, high ones a less susceptible organism.

Type in all cases: functional
In test [1] the test system is Staphylococcus aureus. The test is described as follows: Antibacterial activity against Staphylococcus aureus ATCC 29213. The method, boiled down: (§1)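 Broth microdilution MIC following CLSI guidelines. Strains were grown on Mueller-Hinton agar beforehand. The MIC is the lowest compound concentration that inhibits bacterial growth, determined at least three times in independent experiments.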

Test [2] deals with Neisseria gonorrhoeae. The test is described as follows: Antibacterial activity against Neisseria gonorrhoeae ATCC 19424. The essentials: (§2)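 Agar dilution MIC. Strains were cultured on GC agar with 2% v/v Vitox and 1% haemoglobin. Suspensions of 10^5 CFU/mL were spotted in duplicate onto the same supplemented GC agar containing various compound concentrations, then incubated 24-48 h at 37°C in 5% CO2. The MIC is the lowest concentration inhibiting growth, from at least three independent experiments.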

In test [3] the test system is Acinetobacter baumannii. As to the kind of experiment: Antibacterial activity against Acinetobacter baumannii 139. The method, boiled down: as §1
For test [4], the system named is Pseudomonas aeruginosa. The test is described as follows: Antibacterial activity against Pseudomonas aeruginosa 143. The method, boiled down:
as §1

Test [5] deals with Staphylococcus aureus. As to the kind of experiment: Antibacterial activity against methicillin-resistant Staphylococcus aureus 196. The method, boiled down:
(§3)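 Strains grown on Mueller-Hinton agar. MIC by broth microdilution following CLSI guidelines, taken as the lowest concentration inhibiting bacterial growth. Determined at least three times in independent experiments.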

Test [6] relates to Pseudomonas aeruginosa. As to the kind of experiment: Antibacterial activity against Pseudomonas aeruginosa 142. The essentials: as §1
For a further test, the system named is Streptococcus pneumoniae. The test is described as follows: Antibacterial activity against Streptococcus pneumoniae ATCC 49169. The method, boiled down: as §1
The subject of test [7] is Escherichia coli. As to the kind of experiment: Antibacterial activity against Escherichia coli ATCC 35218. The method, boiled down: as §1
Test [8] deals with Escherichia coli. The test is described as follows: Antibacterial activity against Escherichia coli 202. The method, boiled down: as §1
In test [9] the test system is Acinetobacter baumannii. The test is described as follows: Antibacterial activity against Acinetobacter baumannii ATCC 19606. The method, boiled down:
as §1

The subject of test [10] is Pseudomonas aeruginosa. As to the kind of experiment: Antibacterial activity against Pseudomonas aeruginosa ATCC 27853. The method, boiled down:
as §1

Test [11] deals with Escherichia coli. The test is described as follows: Antibacterial activity against Escherichia coli 203. The method, boiled down:
as §1

Test [12] concerns Acinetobacter baumannii. As to the kind of experiment: Antibacterial activity against Acinetobacter baumannii 140. The method, boiled down:
as §1

The subject of test [13] is Staphylococcus aureus. As to the kind of experiment: Antibacterial activity against methicillin-resistant Staphylococcus aureus 197. The essentials: as §3
The test system of test [14] is Neisseria gonorrhoeae. As to the kind of experiment: Antibacterial activity against Neisseria gonorrhoeae WHO A. The essentials: as §2
Test [15] concerns Neisseria gonorrhoeae. The test is described as follows: Antibacterial activity against Neisseria gonorrhoeae WHO O. The essentials:
as §2

Test [16] deals with Neisseria gonorrhoeae. The test is described as follows: Antibacterial activity against Neisseria gonorrhoeae WHO Q. The essentials:
as §2

Test [17] concerns Neisseria gonorrhoeae. As to the kind of experiment: Antibacterial activity against Neisseria gonorrhoeae WHO M. The method, boiled down: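 Agar dilution on GC agar base with 2% v/v Vitox and 1% haemoglobin containing graded compound concentrations. Suspensions at 10^5 CFU/mL spotted in duplicate. Incubation 24-48h, 37°C, 5% CO2. MIC taken as the lowest concentration inhibiting growth, determined at least three times in independent experiments.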

Test [18] deals with Neisseria gonorrhoeae. The test is described as follows: Antibacterial activity against Neisseria gonorrhoeae WHO E. The essentials: as §2
Test [19] has as its system Neisseria gonorrhoeae. The test is described as follows: Antibacterial activity against Neisseria gonorrhoeae WHO C. The method, boiled down: as §2
The subject of test [20] is Neisseria gonorrhoeae. As to the kind of experiment: Antibacterial activity against Neisseria gonorrhoeae Barla194. The essentials: as §2
Test [21] deals with Neisseria gonorrhoeae. The test is described as follows: Antibacterial activity against Neisseria gonorrhoeae WHO Z. The essentials:
as §2

In test [22] the test system is Neisseria gonorrhoeae. The test is described as follows: Antibacterial activity against Neisseria gonorrhoeae WHO K. The method, boiled down: as §2
Test [23] has as its system Neisseria gonorrhoeae. The test is described as follows: Antibacterial activity against Neisseria gonorrhoeae WHO B. The essentials:
as §2

Test [24] concerns Neisseria gonorrhoeae. The test is described as follows: Antibacterial activity against Neisseria gonorrhoeae WHO G. The essentials: as §2

As to `CCCCCCCCCCCCCCN1CCN(c2c(F)cc3c(=O)c(C(=O)O)cn(C4CC4)c3c2OC)CC1`, the MIC against Staphylococcus aureus [1] is 32 µg/mL (≈ 57.4 µM); in the test on Neisseria gonorrhoeae [2], 0.12 µg/mL (≈ 0.215 µM); with Acinetobacter baumannii [3] it was no less than 64 µg/mL; in the test on Pseudomonas aeruginosa [4] it was greater than 64 µg/mL; against Staphylococcus aureus [5], greater than 64 µg/mL; in the test with Pseudomonas aeruginosa [6] it was greater than 64 µg/mL. The MIC is 8 µg/mL (≈ 14.3 µM) against Streptococcus pneumoniae; 32 µg/mL (≈ 57.4 µM) with Escherichia coli [7]; 64 µg/mL (≈ 115 µM) in the test with Escherichia coli [8]; 64 µg/mL (≈ 115 µM) against Acinetobacter baumannii [9]; greater than 64 µg/mL against Pseudomonas aeruginosa [10]; greater than 64 µg/mL with Escherichia coli [11]. For the same molecule, the MIC in the test on Acinetobacter baumannii [12] was no less than 64 µg/mL; with Staphylococcus aureus [13] it was greater than 64 µg/mL.

For the molecule `COc1c(N2C[C@@H]3CCCN[C@@H]3C2)c(F)cc2c(=O)c(C(=O)O)cn(C3CC3)c12` [MOXIFLOXACIN], the MIC in the test on Staphylococcus aureus [1] stood at 0.06 µg/mL (≈ 0.149 µM); against Neisseria gonorrhoeae [14], 0.004 µg/mL (≈ 0.00996 µM); against Neisseria gonorrhoeae [2] it was 0.06 µg/mL (≈ 0.149 µM); with Acinetobacter baumannii [3], 2 µg/mL (≈ 4.98 µM); against Neisseria gonorrhoeae [15], 0.016 µg/mL (≈ 0.0399 µM); with Pseudomonas aeruginosa [4] it was 16 µg/mL (≈ 39.9 µM). The MIC against Neisseria gonorrhoeae [16] was determined as 0.016 µg/mL (≈ 0.0399 µM); against Staphylococcus aureus [5], 0.5 µg/mL (≈ 1.25 µM); with Neisseria gonorrhoeae [17], 2 µg/mL (≈ 4.98 µM); against Neisseria gonorrhoeae [18] it was 0.004 µg/mL (≈ 0.00996 µM); against Pseudomonas aeruginosa [6], 8 µg/mL (≈ 19.9 µM); against Neisseria gonorrhoeae [19] it was 0.016 µg/mL (≈ 0.0399 µM). Further, the MIC is 16 µg/mL (≈ 39.9 µM) in the test on Neisseria gonorrhoeae [20]; 2 µg/mL (≈ 4.98 µM) in the test on Neisseria gonorrhoeae [21]; 2 µg/mL (≈ 4.98 µM) against Neisseria gonorrhoeae [22]; 0.06 µg/mL (≈ 0.149 µM) in the test on Streptococcus pneumoniae; 0.5 µg/mL (≈ 1.25 µM) in the test on Escherichia coli [8]; 0.25 µg/mL (≈ 0.623 µM) with Acinetobacter baumannii [9]. Further, the MIC in the test on Pseudomonas aeruginosa [10] turned out to be 1 µg/mL (≈ 2.49 µM); in the test on Neisseria gonorrhoeae [23], 0.008 µg/mL (≈ 0.0199 µM); in the test with Acinetobacter baumannii [12], 4 µg/mL (≈ 9.96 µM); in the test with Staphylococcus aureus [13] it was 1 µg/mL (≈ 2.49 µM); in the test on Neisseria gonorrhoeae [24], 0.03 µg/mL (≈ 0.0747 µM).

Consider `CCCCCCCCCCCCN1CCN(c2c(F)cc3c(=O)c(C(=O)O)cn(C4CC4)c3c2OC)CC1`, for which the MIC is 32 µg/mL (≈ 60.4 µM) in the test on Staphylococcus aureus [1]; 0.12 µg/mL (≈ 0.227 µM) with Neisseria gonorrhoeae [2]; no less than 64 µg/mL in the test with Acinetobacter baumannii [3]; greater than 64 µg/mL with Pseudomonas aeruginosa [4]; no less than 64 µg/mL against Staphylococcus aureus [5]; greater than 64 µg/mL against Pseudomonas aeruginosa [6]. The MIC with Streptococcus pneumoniae was 4 µg/mL (≈ 7.55 µM); against Escherichia coli [7] it was 64 µg/mL (≈ 121 µM); against Escherichia coli [8] it was 32 µg/mL (≈ 60.4 µM); against Acinetobacter baumannii [9], 64 µg/mL (≈ 121 µM); with Pseudomonas aeruginosa [10], greater than 64 µg/mL; against Escherichia coli [11], greater than 64 µg/mL. Also, the values for the MIC in the test with Acinetobacter baumannii [12] and against Staphylococcus aureus [13] were 64 µg/mL (≈ 121 µM) and no less than 64 µg/mL, respectively.

In the case of `CCCCCCCCCN1CCN(c2c(F)cc3c(=O)c(C(=O)O)cn(C4CC4)c3c2OC)CC1`, the MIC in the test with Staphylococcus aureus [1] was 8 µg/mL (≈ 16.4 µM); in the test on Neisseria gonorrhoeae [2], 0.25 µg/mL (≈ 0.513 µM); in the test on Acinetobacter baumannii [3] it was 64 µg/mL (≈ 131 µM); in the test with Pseudomonas aeruginosa [4] it was no less than 64 µg/mL; in the test with Staphylococcus aureus [5], no less than 64 µg/mL; against Pseudomonas aeruginosa [6] it was no less than 64 µg/mL. The MIC is 2 µg/mL (≈ 4.1 µM) against Streptococcus pneumoniae; 8 µg/mL (≈ 16.4 µM) against Escherichia coli [7]; 8 µg/mL (≈ 16.4 µM) in the test on Escherichia coli [8]; 64 µg/mL (≈ 131 µM) in the test on Acinetobacter baumannii [9]; greater than 64 µg/mL with Pseudomonas aeruginosa [10]; greater than 64 µg/mL with Escherichia coli [11]. Besides, the results for the MIC against Acinetobacter baumannii [12] and in the test on Staphylococcus aureus [13] were 64 µg/mL (≈ 131 µM) and greater than 64 µg/mL, respectively.

Turning to `CCCCCCCN1CCN(c2c(F)cc3c(=O)c(C(=O)O)cn(C4CC4)c3c2OC)CC1`, the MIC in the test with Staphylococcus aureus [1] is 1 µg/mL (≈ 2.18 µM); in the test on Neisseria gonorrhoeae [2], 0.25 µg/mL (≈ 0.544 µM); in the test with Acinetobacter baumannii [3], 4 µg/mL (≈ 8.7 µM); with Pseudomonas aeruginosa [4], greater than 64 µg/mL; against Staphylococcus aureus [5], 2 µg/mL (≈ 4.35 µM); in the test with Pseudomonas aeruginosa [6] it was greater than 64 µg/mL. Also, the MIC is 4 µg/mL (≈ 8.7 µM) with Streptococcus pneumoniae; 1 µg/mL (≈ 2.18 µM) in the test on Escherichia coli [7]; 2 µg/mL (≈ 4.35 µM) with Escherichia coli [8]; 8 µg/mL (≈ 17.4 µM) with Acinetobacter baumannii [9]; 64 µg/mL (≈ 139 µM) against Pseudomonas aeruginosa [10]; greater than 64 µg/mL in the test with Escherichia coli [11]. The MIC in the test on Acinetobacter baumannii [12] worked out at 64 µg/mL (≈ 139 µM); in the test on Staphylococcus aureus [13] it was 8 µg/mL (≈ 17.4 µM).

With `CCCCCCCC(=O)N1CCN(c2c(F)cc3c(=O)c(C(=O)O)cn(C4CC4)c3c2OC)CC1`, the MIC with Staphylococcus aureus [1] was 1 µg/mL (≈ 2.05 µM); with Neisseria gonorrhoeae [2], 1 µg/mL (≈ 2.05 µM); against Streptococcus pneumoniae, 0.5 µg/mL (≈ 1.03 µM); against Escherichia coli [7], no less than 64 µg/mL.
